As a reminder, the pKi is the negative decadic logarithm of the Ki, by convention in mol/L. One may read the inhibition in vivo as the percentage by which the read-out fell short of the control. As a reminder, the AUC(0-t) is the area under the concentration-time curve up to a stated or last time point. What is called half-life is how long it takes for the measured level to halve. As usually defined, the bioavailability is dose-corrected exposure relative to a reference, in per cent.

This note sets out measurements from ChEMBL document CHEMBL1268816, “Discovery of a series of potent, orally active α,α-disubstituted piperidine NK(1) antagonists” (Bioorg Med Chem Lett, 2010).

pKi: −log10 of the molar value.

The target of data set [1] is Substance-P receptor (Homo sapiens, UniProt P25103). Kind of data set: Displacement of [3H]SAr-Met from human recombinant NK1 receptor expressed in CHO cells. The format is cell-based. The gist of the method:
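Membranes from CHO cells expressing recombinant human NK1 receptor; radioligand [3H]-Sar-Met substance P used near its experimentally derived Kd. Ki derived by Cheng–Prusoff equation. Binding values are the average of two or three independent determinations.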

In data set [2] the test system is Meriones unguiculatus. Kind of data set: Inhibition of GR-73632-induced foot tapping in Mongolian gerbil assessed as duration of repetitive hind foot tapping pretreated at 1 mg/kg, icv before GR-73632 challenge measured after 4 hrs. In kind it is functional. As to conditions: oral, in the assay text read “po before” for “icv before”. The gist of the method:
(§1)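 Female Mongolian gerbils given NK1 agonist GR73632 (3 pmol) by icv injection. Test antagonists given orally in 0.4% methylcellulose in distilled water at the indicated dose, at various pretreatment times before agonist. After recovery from anesthesia, animals observed 5 min in clear boxes and hind-foot tapping duration timed. Result expressed as % decrease versus vehicle-treated controls.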

In data set [3] the test system is Meriones unguiculatus. Kind of data set: Inhibition of GR-73632-induced foot tapping in Mongolian gerbil assessed as duration of repetitive hind foot tapping pretreated at 0.3 mg/kg, icv before GR-73632 challenge measured after 4 hrs. The format is functional. Conditions: oral, in the assay text read “po” for “icv”. The gist of the method:
as §1

The test system of data set [4] is Meriones unguiculatus. Kind of data set: Inhibition of GR-73632-induced foot tapping in Mongolian gerbil assessed as duration of repetitive hind foot tapping pretreated at 0.1 mg/kg, icv before GR-73632 challenge measured after 4 hrs. As to conditions: oral, in the assay text read “po” for “icv”. The format is functional. The gist of the method:
as §1

Data set [5] can be described thus: AUC (0 to 6 hrs) in rat at 10 mg/kg, po. In kind it is ADME, organism-based. More on the design: time < 6 hr, dose 10 mg/kg, route oral. As to conditions: plasma. The gist of the method:
(§2)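 Rat pharmacokinetics after oral dosing at 10 mpk (unless otherwise specified), vehicle 20% HPBCD.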

A short description of data set [6]: Half life in rat at 10 mg/kg, po. As to conditions: in vivo. The format is ADME, organism-based. Also noted: dose 10 mg/kg, route oral. The gist of the method:
as §2

A short description of data set [7]: Oral bioavailability in rat at 10 mg/kg. The format is ADME, organism-based. As to conditions: in vivo. The gist of the method:
as §2

Data set [8] is described as follows: AUC (0 to 6 hrs) in rat at 5 mg/kg, po after 24 hrs. Conditions: plasma. Also noted: time < 6 hr, dose 5 mg/kg, route oral. The format is ADME, organism-based.
The nature of data set [9]: AUC (0 to 6 hrs) in rat at 10 mg/kg, po after 6 hrs. In kind it is ADME, organism-based. More on the design: time < 6 hr, dose 10 mg/kg, route oral. As to conditions: plasma. In a few lines: as §2

Substance-P receptor, sequence (P25103 whole entry): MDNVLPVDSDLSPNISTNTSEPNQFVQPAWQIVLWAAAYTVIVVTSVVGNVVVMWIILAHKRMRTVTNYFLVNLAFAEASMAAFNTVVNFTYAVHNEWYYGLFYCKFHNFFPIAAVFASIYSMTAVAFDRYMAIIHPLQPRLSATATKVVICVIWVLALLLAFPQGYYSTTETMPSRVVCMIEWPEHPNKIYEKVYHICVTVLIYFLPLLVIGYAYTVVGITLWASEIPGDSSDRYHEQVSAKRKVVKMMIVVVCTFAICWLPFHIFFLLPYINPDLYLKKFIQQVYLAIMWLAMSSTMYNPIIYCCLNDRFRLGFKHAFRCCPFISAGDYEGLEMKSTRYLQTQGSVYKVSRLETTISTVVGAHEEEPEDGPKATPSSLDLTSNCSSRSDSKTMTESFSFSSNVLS

Turning to `CC(=O)N[C@H]1CC[C@@](CO[C@H](C)c2cc(C(F)(F)F)cc(C(F)(F)F)c2)(c2ccccc2)NC1`, in data set [1], the pKi was 9.82. The inhibition in vivo at 1 mg/kg in data set [2] is 100%. In [3], the inhibition in vivo at 0.3 mg/kg came to 99%. The inhibition in vivo at 0.1 mg/kg in [4] is 83%. Moreover, the AUC(0-t) at 6 h in [5] turned out to be 10000 ng·h/mL. In data set [6], this molecule had a half-life of 3.2 h. In [7], this molecule displayed a bioavailability of 63%.

`CC(=O)N[C@@H]1CC[C@@](CO[C@H](C)c2cc(C(F)(F)F)cc(C(F)(F)F)c2)(c2ccccc2)NC1`: in data set [1], the negative logarithm of the Ki (pKi) is 9.46. For the same molecule, the inhibition in vivo at 1 mg/kg in [2] was 76%. Besides, the inhibition in vivo at 0.3 mg/kg in data set [3] came to 36%. In addition, the AUC(0-t) at 6 h in data set [5] stood at 795 ng·h/mL.

As to `CCC(=O)N[C@H]1CC[C@@](CO[C@H](C)c2cc(C(F)(F)F)cc(C(F)(F)F)c2)(c2ccccc2)NC1`, the pKi in [1] was 9.54. For the same molecule, in data set [2], the inhibition in vivo at 1 mg/kg turned out to be 100%. Moreover, in data set [3], the inhibition in vivo at 0.3 mg/kg came out at 93%. In data set [4], the inhibition in vivo at 0.1 mg/kg turned out to be 50%. The AUC(0-t) at 6 h in [5] is 1950 ng·h/mL.

Consider `C[C@@H](OC[C@@]1(c2ccccc2)CC[C@H](NC(=O)C2CC2)CN1)c1cc(C(F)(F)F)cc(C(F)(F)F)c1`, for which the pKi in data set [1] is 9.64. Further, the inhibition in vivo at 1 mg/kg in data set [2] stood at 100%. Also, the inhibition in vivo at 0.3 mg/kg in [3] came out at 79%. Also, in [5], the AUC(0-t) at 6 h was found to be 5260 ng·h/mL.

With `C[C@@H](OC[C@@]1(c2ccccc2)CC[C@H](N2CCCC2=O)CN1)c1cc(C(F)(F)F)cc(C(F)(F)F)c1`, the pKi in data set [1] was 9.59. In addition, the inhibition in vivo at 1 mg/kg in data set [2] came out at 61%. This molecule also registered an AUC(0-t) at 6 h in data set [5] of 13800 ng·h/mL.

Regarding `C[C@@H](OC[C@@]1(c2ccccc2)CC[C@H](NC(N)=O)CN1)c1cc(C(F)(F)F)cc(C(F)(F)F)c1`, the pKi in data set [1] was 9.16. Besides, the inhibition in vivo at 1 mg/kg in data set [2] stood at 96%. Also, the inhibition in vivo at 0.3 mg/kg in data set [3] was determined as 6%. In [5], this molecule had an AUC(0-t) at 6 h of 6040 ng·h/mL.

On to `C[C@@H](OC[C@@]1(c2ccccc2)CC[C@H](N2CCNC2=O)CN1)c1cc(C(F)(F)F)cc(C(F)(F)F)c1`, for which, in data set [1], the pKi is 9.23. For the same molecule, the inhibition in vivo at 1 mg/kg in data set [2] is 86%. In [3], the inhibition in vivo at 0.3 mg/kg turned out to be 71%.

Turning to `C[C@@H](OC[C@@]1(c2ccccc2)CC[C@H](NS(C)(=O)=O)CN1)c1cc(C(F)(F)F)cc(C(F)(F)F)c1`, the pKi in data set [1] was 8.99. Besides, the inhibition in vivo at 1 mg/kg in [2] was determined as 90%. Besides, the inhibition in vivo at 0.3 mg/kg in data set [3] came out at 25%. This molecule showed an AUC(0-t) at 6 h in data set [5] of 5940 ng·h/mL.

In the case of `C[C@@H](OC[C@@]1(c2ccccc2)CC[C@H](Nc2ncccn2)CN1)c1cc(C(F)(F)F)cc(C(F)(F)F)c1`, the pKi in data set [1] is 9.48. In data set [2], the inhibition in vivo at 1 mg/kg was 5%.

Turning to `C[C@@H](OC[C@@]1(c2ccccc2)CC[C@H](NC2=NCCO2)CN1)c1cc(C(F)(F)F)cc(C(F)(F)F)c1`, in data set [1], the pKi was 9.55. Moreover, the inhibition in vivo at 1 mg/kg in data set [2] worked out at 37%.

For `C[C@@H](OC[C@@]1(c2ccccc2)CC[C@H](C(N)=O)CN1)c1cc(C(F)(F)F)cc(C(F)(F)F)c1`, in data set [1], the pKi is 9.66. Also, the inhibition in vivo at 1 mg/kg in [2] was 92%. Also, in data set [3], the inhibition in vivo at 0.3 mg/kg came out at 82%. Moreover, the half-life in [6] is 3.4 h. In data set [7], this molecule returned a bioavailability of 68%. In data set [8], the AUC(0-t) at 6 h worked out at 2600 ng·h/mL.

In turn, `C[C@@H](OC[C@@]1(c2ccccc2)CC[C@@H](C(N)=O)CN1)c1cc(C(F)(F)F)cc(C(F)(F)F)c1` had an AUC(0-t) at 6 h in data set [9] of 1690 ng·h/mL. Moreover, in data set [1], the pKi was 9.72. Moreover, the inhibition in vivo at 1 mg/kg in data set [2] worked out at 90%. In addition, the inhibition in vivo at 0.3 mg/kg in data set [3] amounted to 75%.

For `CNC(=O)[C@H]1CC[C@@](CO[C@H](C)c2cc(C(F)(F)F)cc(C(F)(F)F)c2)(c2ccccc2)NC1`, the pKi in data set [1] is 9.59. For the same molecule, in data set [2], the inhibition in vivo at 1 mg/kg is 91%. Moreover, the inhibition in vivo at 0.3 mg/kg in data set [3] amounted to 29%.

`CNC(=O)[C@@H]1CC[C@@](CO[C@H](C)c2cc(C(F)(F)F)cc(C(F)(F)F)c2)(c2ccccc2)NC1`: the AUC(0-t) at 6 h in data set [9] came out at 166 ng·h/mL. In [1], the pKi is 9.25. In addition, in data set [2], the inhibition in vivo at 1 mg/kg turned out to be 80%.

In turn, `CCNC(=O)[C@H]1CC[C@@](CO[C@H](C)c2cc(C(F)(F)F)cc(C(F)(F)F)c2)(c2ccccc2)NC1` came in with an AUC(0-t) at 6 h in data set [9] of 3680 ng·h/mL. Moreover, in data set [1], the pKi was 9.43. In data set [2], the inhibition in vivo at 1 mg/kg was found to be 92%. The inhibition in vivo at 0.3 mg/kg in [3] was found to be 28%.

`CCNC(=O)[C@@H]1CC[C@@](CO[C@H](C)c2cc(C(F)(F)F)cc(C(F)(F)F)c2)(c2ccccc2)NC1`: in data set [1], the pKi is 8.95. In data set [2], the inhibition in vivo at 1 mg/kg is 78%.

Consider `C[C@@H](OC[C@@]1(c2ccccc2)CC[C@H](C(=O)NC2CC2)CN1)c1cc(C(F)(F)F)cc(C(F)(F)F)c1`, for which, in [9], the AUC(0-t) at 6 h came to 1940 ng·h/mL. Also, the pKi in data set [1] was 9.47. Moreover, the inhibition in vivo at 1 mg/kg in [2] came out at 45%.

On to `C[C@@H](OC[C@@]1(c2ccccc2)CC[C@@H](C(=O)NC2CC2)CN1)c1cc(C(F)(F)F)cc(C(F)(F)F)c1`, for which the pKi in [1] is 9.40. Further, in data set [2], the inhibition in vivo at 1 mg/kg was found to be 69%.

On to `C[C@@H](OC[C@@]1(c2ccccc2)CCCCN1)c1cc(C(F)(F)F)cc(C(F)(F)F)c1`, for which, in data set [1], the pKi was 9.52.

For `FC(F)(F)c1cc(COCC2(c3ccccc3)CCCCN2)cc(C(F)(F)F)c1` (configuration not stated), the pKi in data set [1] is 9.00.
